From ChEMBL document CHEMBL1131415, “Structure-activity relationships for antiplasmodial activity among 7-substituted 4-aminoquinolines” (J Med Chem, 1998)

Legend:
Type in all cases: functional, organism-based
Plasmodium falciparum [1] = experiment: In vitro antiplasmodial activity against chloroquine-sensitive Plasmodium falciparum Haiti 135
Outline: (§1)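 Cloned P. falciparum (chloroquine-susceptible Haiti-13524 or chloroquine-resistant Indochina I), synchronous early ring stage, 2% red cell suspension at 0.2% parasitemia. Exposed to varying AQ concentrations 48 h, then same concentrations plus 0.5 µCi 3H-hypoxanthine for additional 18 h. IC50 from linear regression of percent inhibition of 3H-hypoxanthine accumulation vs log concentration; triplicate determinations, chloroquine control.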

Plasmodium falciparum [2] = experiment: In vitro anti-plasmodial activity against chloroquine-resistant Plasmodium falciparum Indochina I; outline: as §1
Plasmodium falciparum [3] = experiment: In vitro antiplasmodial activity against chloroquine-resistant Plasmodium falciparum Indochina I; outline: as §1

Compound | IC50 (Plasmodium falciparum [1]) | IC50 (Plasmodium falciparum [2]) | IC50 (Plasmodium falciparum [3])
CCN(CC)CCCCCCCCCCNc1ccnc2cc(OC)ccc12 | 10 nM | 170 nM | –
CCN(CC)CCCNc1ccnc2cc(F)ccc12 | 23 nM | – | 120 nM
CCN(CC)CC(C)Nc1ccnc2cc(Cl)ccc12 (stereo not drawn) | 8 nM | – | 10 nM
CCN(CC)CCCNc1ccnc2cc(OC)ccc12 | 150 nM | – | 900 nM
CCN(CC)CCNc1ccnc2cc(C(F)(F)F)ccc12 | 30 nM | – | 41 nM
CCN(CC)CC(C)Nc1ccnc2cc(C(F)(F)F)ccc12 (stereo not drawn) | 50 nM | – | 50 nM
CCN(CC)CCCNc1ccnc2cc(Br)ccc12 | 4 nM | – | 6 nM
CCN(CC)CCNc1ccnc2cc(I)ccc12 | 6 nM | – | 6 nM
CCN(CC)CCCCCCCCCCCCNc1ccnc2cc(I)ccc12 | 10 nM | 20 nM | –
CCN(CC)CCCCCCCCCCNc1ccnc2cc(Br)ccc12 | 6 nM | 17 nM | –
CCN(CC)CC(C)Nc1ccnc2cc(Br)ccc12 (stereo not drawn) | 11 nM | – | 12 nM
CCN(CC)CCNc1ccnc2cc(Br)ccc12 | 7 nM | – | 7 nM
CCN(CC)CCCCCCCCCCNc1ccnc2cc(I)ccc12 | 6 nM | 16 nM | –
CCN(CC)CCCCCCCCNc1ccnc2cc(Cl)ccc12 | 4 nM | 41 nM | –
CCN(CC)CCCC(C)Nc1ccnc2cc(I)ccc12 (stereo not drawn) | 4 nM | – | 35 nM
CCN(CC)CCCNc1ccnc2cc(C(F)(F)F)ccc12 | 15 nM | – | 18 nM
CCN(CC)CCCNc1ccnc2cc(I)ccc12 | 3 nM | – | 4 nM
CCN(CC)CCCCCCCCCCCCNc1ccnc2cc(Br)ccc12 | 8 nM | 18 nM | –
CCN(CC)CCNc1ccnc2cc(F)ccc12 | 35 nM | – | 60 nM
CCN(CC)CCCCCCCCCCNc1ccnc2cc(F)ccc12 | 7 nM | 40 nM | –

Compound | IC50 (Plasmodium falciparum [1]) | IC50 (Plasmodium falciparum [2]) | IC50 (Plasmodium falciparum [3])
CCN(CC)CCCC(C)Nc1ccnc2cc(C(F)(F)F)ccc12 (stereo not drawn) | 16 nM | – | 45 nM
CCN(CC)CCNc1ccnc2cc(Cl)ccc12 | 7 nM | – | 5 nM
CCN(CC)CCCCCCCCCCCCNc1ccnc2cc(F)ccc12 | 8 nM | 25 nM | –
CCN(CC)CCCCNc1ccnc2cc(Cl)ccc12 | 5 nM | – | 51 nM
CCN(CC)CCCCCCCCCCNc1ccnc2cc(Cl)ccc12 | 6 nM | 13 nM | –
CCN(CC)CCCC(C)Nc1ccnc2cc(OC)ccc12 (stereo not drawn) | 55 nM | – | 3000 nM
CCN(CC)CCCCCCNc1ccnc2cc(Cl)ccc12 | 5 nM | – | 56 nM
CCN(CC)CCCCCCCCCCCCNc1ccnc2cc(Cl)ccc12 | 13 nM | 11 nM | –
CCN(CC)CC(C)Nc1ccnc2cc(OC)ccc12 (stereo not drawn) | 94 nM | – | 180 nM
CCN(CC)CCCCCCCCCCNc1ccnc2cc(C(F)(F)F)ccc12 | 10 nM | 20 nM | –
CCN(CC)CCNc1ccnc2cc(OC)ccc12 | 48 nM | – | 155 nM
CCN(CC)CCCC(C)Nc1ccnc2cc(Br)ccc12 (stereo not drawn) | 5 nM | – | 90 nM
CCN(CC)CCCNc1ccnc2cc(Cl)ccc12 | 5 nM | – | 6 nM
CCN(CC)CC(C)Nc1ccnc2cc(I)ccc12 (stereo not drawn) | 7 nM | – | 7 nM
CCN(CC)CCCCCCCCCCCCNc1ccnc2cc(C(F)(F)F)ccc12 | 5 nM | 25 nM | –
CCN(CC)CC(C)Nc1ccnc2cc(F)ccc12 (stereo not drawn) | 30 nM | – | 60 nM
CCN(CC)CCCCCNc1ccnc2cc(Cl)ccc12 | 6 nM | – | 58 nM
CCN(CC)CCCCCCCCCCCCNc1ccnc2cc(OC)ccc12 | 17 nM | 90 nM | –
CCN(CC)CCCC(C)Nc1ccnc2cc(F)ccc12 (stereo not drawn) | 20 nM | – | 500 nM
